Source: PubChem BioAssay
Unmarked numbers belong to inactive results.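 Rule for the calls: active = growth inhibition above 25% in both replicates, a cutoff set 3 SD above the mean; inconclusive = above 25% in only one replicate; inactive = the rest.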

assay: S. cerevisiae growth inhibition in permissive medium (OD615), pilot counter-assay for S. cerevisiae lifespan shortening project, permissive growth control (AID 705); settings: OD615, 24 h, at 10 µM, stronger effect = higher value
In short: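 assay system = Saccharomyces cerevisiae strain carrying genetically modified DeaD replicative-lifespan system | medium = SC raffinose/galactose permissive medium | dosing = 10 µM single dose, 0.25% DMSO | schedule = 24 h compound exposure at 30 °C after 4 h pre-growth | measured by = OD at 615 nm | read-out basis = growth inhibition from lowered OD615 after 24 h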

In order of falling growth inhibition:
1. O=C1c2ccccc2C(Nc2cccnc2)N1Cc1ccc2c(c1)OCO2 (stereo not given)  7.46%
2. c1ccc(OCc2nn3c(-c4ccccn4)nnc3s2)cc1  7.46%
3. CCc1ccc(NC(=O)C2CC=CCC2C(=O)O)cc1 (stereo not given)  6.68%
4. CC(=O)C1=C(O)C(=O)N(CC(=O)O)C1c1ccccc1Cl (stereo not given)  0.915%
5. Cc1noc(NS(=O)(=O)c2ccc(NC(=O)CCn3c(=O)oc4ccccc43)cc2)c1C  0.07%
6. CC(=O)Nc1ccc(NC2(C)C(=O)c3ccccc3C2=O)cc1  -0.27%
7. Cc1nc2cc(-c3cccc(F)c3)nn2c(C)c1CCC(=O)N1CCN(c2ccccn2)CC1  -0.315%
8. COC(=O)c1c(NC(=O)CCN2CCOCC2)sc2c1CCCC2  -1.47%
9. Cn1c(NC(=O)CC(C)(C)C)cc(=O)n(C)c1=O  -2.31%
10. O=C(Nc1ccc2oc(-c3ccccc3)nc2c1)c1ccncc1  -2.31%
11. Cc1cccc(OCc2nnc(SCC(=O)NCCc3ccccc3)o2)c1  -3.83%
12. Clc1ccc(-c2nc(-c3ccccn3)no2)cc1Cl  -4.08%
13. COc1ccc(C(C)(C)C)cc1NC(=O)COC(=O)c1cnc(C)cn1  -4.5%
14. O=C(Cn1cc2c(n1)CCCCC2)N1CCCCC1  -4.8%
15. O=C(Cn1cc2c(n1)CCCCC2)Nc1ccc(F)cc1F  -4.89%
16. Nc1c(Br)cc(Br)c(N2CCCC2=O)c1Br  -6.31%
17. Cc1cccc(N2CCN(C(=O)C3CCCN(S(=O)(=O)c4cccc5cccnc45)C3)CC2)c1C (stereo not given)  -6.73%
18. O=C(C(c1ccccc1)c1ccccc1)N1CCOCC1  -6.96%
19. Cc1nccn1-c1ncnc2sc3c(c12)CCCC3  -7.46%
20. Cc1cc(C)n(Cc2ccccc2F)c(=O)c1C#N  -7.71%
21. O=C(CCc1nc2ccccc2[nH]1)NCc1ccc2c(c1)OCO2  -8.32%
22. CC(C)N1C(=O)CCC1C(=O)NCc1ccccc1Cl (stereo not given)  -8.36%
23. O=C(c1ccccc1)c1cccc(NC(=O)c2ccco2)c1  -8.52%
24. CCC(Oc1ccccc1)C(=O)Nc1cc(C)on1 (stereo not given)  -8.55%
25. O=C(COC(=O)c1ccc(S(=O)(=O)NCc2ccco2)cc1)Nc1ccccc1OC(F)F  -8.88%
26. Cc1noc(C)c1CSCC(=O)OCC(=O)NC1CCCCC1  -9%
27. O=C1N2CN(C(c3ccccc3)c3ccccc3)CN=C2SC1(CO)CO  -9.07%
28. Nc1c(C(=O)c2ccc(Br)s2)oc2ccccc12  -9.21%
29. CCOCCCNC(=O)C(NC(=O)CNC(C)=O)c1ccc(Cl)cc1 (stereo not given)  -10.1%
30. COc1ccc(C2C(C(=O)N3CCOCC3)CCC(=O)N2c2cc(OC)c(OC)c(OC)c2)cc1 (stereo not given)  -10.2%
31. COc1ccccc1NC(=O)Nc1ccc(Br)cn1  -10.3%
32. C1=C(N2CCOCC2)/C(=C/c2nc3ccccc3[nH]2)CC1  -10.4%
33. COc1ccccc1C(=O)Nc1nnc(-c2ccc3c(c2)CCCC3)o1  -10.5%
34. Cc1ccc(Cl)cc1N1CCN(C(=O)CCC(=O)O)CC1  -10.9%
35. O=C(c1ccc2snnc2c1)N1CCCC1  -11.3%
36. CCS(=O)(=O)N1CCN(Cc2nc3ccccc3c(=O)[nH]2)CC1  -12.6%
37. Cn1c(Cn2c(=O)sc3ccccc32)nnc1SCC(=O)N1CCCCCC1  -15%
38. COC(=O)c1cn(C(C)C(=O)NCc2ccco2)c2ccccc12 (stereo not given)  -16.9%
39. Cc1onc(-c2ccccc2Cl)c1C(=O)N(C)C1CCCCC1  -18.5%
40. CSC1=N/C(=C\c2ccccc2F)C(=O)S1  -23.1%
